Calls of active or inactive are those of the source. The calls are words filed in the database; no cut-off is given here.
Key:
[1] = In vivo inhibition of HIF-PHD2 in C57BL/6 mouse assessed as serum erythropoietin level at 100 mg/kg, iv measured after 4 hrs; type: functional
In short: (§1)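 Mouse pharmacodynamic EPO assay (MoPED). Compound dosed iv; serum EPO measured 4 hr after dosing and reported in pg/mL. Minimum effective dose is the lowest dose giving EPO elevation.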

[2] = Protein binding in rhesus monkey plasma assessed as unbound fraction at 1 mg/kg, po or 0.5 mg/kg, iv; type: ADME, organism-based, Macaca mulatta; settings: read-out: PPB
[3] = Volume of distribution at steady state in rat at 2 mg/kg, po or 1 mg/kg, iv; type: ADME, organism-based; settings: in vivo, read-out: Vdss
[4] = Oral bioavailability in dog at 1 mg/kg; type: ADME, organism-based, Canis lupus familiaris; settings: in vivo
In short: (§2)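 Dog and rhesus monkey dosed 1 mg/kg po and 0.5 mg/kg iv. The iv vehicle was PEG200:12%HPCD:water (30:12:58 v/v/v); the po vehicle was Imwitor:Tween (1:1 w/w). Clearance was measured in plasma. Protein binding was measured in 100% serum.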

[5] = Plasma clearance in rat at 2 mg/kg, po or 1 mg/kg, iv; type: ADME, organism-based
[6] = Half life in C57BL/6J mouse at 1 mg/kg, po or 0.5 mg/kg, iv; type: ADME, organism-based; settings: in vivo
In short: (§3)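 Single-dose PK at 1 mg/kg po and 0.5 mg/kg iv. Mouse clearance is from blood; dog and rhesus clearance is from plasma. Mouse vehicle, both routes: DMSO:PEG400:water (5:40:55, v/v/v). Dog and monkey iv vehicle: PEG200:12%HPCD:water (30:12:58 v/v/v). Dog and monkey po vehicle: Imwitor:Tween (1:1 w/w).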

[7] = Drug recovery in fasted bile-duct cannulated Sprague-Dawley rat bile assessed as metabolically unchanged parent compound at 5 mg/kg, po using [3H]-labeled compound measured after 48 hrs; type: ADME, organism-based; settings: in vivo
[8] = Metabolic stability in rat liver microsomes assessed as metabolic turnover at 10 uM measured after 60 mins in presence of NADPH; type: ADME, Microsome; settings: read-out: Drug metabolism
In short: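 Tritiated compound incubated with rat or monkey liver microsomes supplemented with NADPH; metabolic turnover monitored.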

[9] = biological target: Cytochrome P450 2C9 (Homo sapiens, UniProt P11712); assay: Inhibition of CYP2C9 (unknown origin); type: ADME
[10] = biological target: T1, Cytochrome P450 1A2 (Homo sapiens, UniProt P05177); assay: Inhibition of CYP1A2 (unknown origin); type: ADME
T1 sequence (P05177 whole entry): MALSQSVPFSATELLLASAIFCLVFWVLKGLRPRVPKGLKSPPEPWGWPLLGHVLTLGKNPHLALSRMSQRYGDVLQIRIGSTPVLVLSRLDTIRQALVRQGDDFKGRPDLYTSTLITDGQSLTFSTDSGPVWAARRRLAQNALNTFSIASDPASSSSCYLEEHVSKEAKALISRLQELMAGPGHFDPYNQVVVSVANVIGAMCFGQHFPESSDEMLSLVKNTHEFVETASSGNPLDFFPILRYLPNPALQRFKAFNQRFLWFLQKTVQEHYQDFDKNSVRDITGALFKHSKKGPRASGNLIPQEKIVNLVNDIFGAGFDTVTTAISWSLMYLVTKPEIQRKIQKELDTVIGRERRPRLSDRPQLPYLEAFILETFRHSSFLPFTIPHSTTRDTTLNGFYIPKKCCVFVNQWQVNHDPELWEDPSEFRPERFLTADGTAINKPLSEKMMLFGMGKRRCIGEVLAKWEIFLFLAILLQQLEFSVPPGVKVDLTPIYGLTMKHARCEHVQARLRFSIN

[11] = Protein binding in dog plasma assessed as unbound fraction at 1 mg/kg, po or 0.5 mg/kg, iv; type: ADME, organism-based, Canis lupus familiaris; settings: read-out: PPB
[12] = Drug recovery in fasted bile-duct cannulated Sprague-Dawley rat urine assessed as metabolically unchanged parent compound at 5 mg/kg, po using [3H]-labeled compound measured after 48 hrs; type: ADME, organism-based; settings: in vivo
[13] = biological target: T2, Cytochrome P450 2B6 (Homo sapiens, UniProt P20813); assay: Inhibition of CYP2B6 (unknown origin); type: ADME
T2 sequence (P20813 whole entry): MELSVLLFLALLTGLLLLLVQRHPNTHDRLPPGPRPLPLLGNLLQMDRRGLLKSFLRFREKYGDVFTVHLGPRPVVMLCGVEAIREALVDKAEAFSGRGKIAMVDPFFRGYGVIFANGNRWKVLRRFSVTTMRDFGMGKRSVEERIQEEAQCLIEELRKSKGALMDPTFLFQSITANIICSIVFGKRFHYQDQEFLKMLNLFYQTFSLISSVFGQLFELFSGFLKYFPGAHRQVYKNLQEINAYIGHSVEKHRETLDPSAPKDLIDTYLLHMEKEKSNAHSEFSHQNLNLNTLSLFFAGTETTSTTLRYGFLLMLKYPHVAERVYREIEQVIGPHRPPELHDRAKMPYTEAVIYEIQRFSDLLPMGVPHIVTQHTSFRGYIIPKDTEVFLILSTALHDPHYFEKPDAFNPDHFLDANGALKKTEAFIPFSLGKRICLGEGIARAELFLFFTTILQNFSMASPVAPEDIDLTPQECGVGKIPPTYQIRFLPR

[14] = Half life in rat at 2 mg/kg, po or 1 mg/kg, iv; type: ADME, organism-based; settings: in vivo
[15] = species: Rattus norvegicus; settings: Sprague-Dawley, dose 15.0 mg/kg
[16] = Drug metabolism in human liver microsomes assessed as O-demethylated metabolite formation; type: ADME, Microsome
[17] = Cmax in rhesus monkey at 1 mg/kg, po or 0.5 mg/kg, iv; type: ADME, organism-based, Macaca mulatta; parameters: dose 1 mg/kg; settings: in vivo; in short: as §3
[18] = Half life in dog at 1 mg/kg, po or 0.5 mg/kg, iv; type: ADME, organism-based, Canis lupus familiaris; settings: in vivo; in short: as §3
[19] = Toxicity in Sprague-Dawley rat assessed as change in hemoglobin levels at 1.5 mg/kg, po QD administered for 4 weeks and measured post last dose; type: organism-based; settings: in vivo, 672 h
[20] = Volume of distribution at steady state in rhesus monkey at 1 mg/kg, po or 0.5 mg/kg, iv; type: ADME, organism-based, Macaca mulatta; settings: in vivo, read-out: Vdss; in short: as §2
[21] = Half life in rhesus monkey at 1 mg/kg, po or 0.5 mg/kg, iv; type: ADME, organism-based, Macaca mulatta; settings: in vivo; in short: as §3
[22] = species: Mus musculus; settings: C57BL/6, dose 5-15 mg/kg, time 2.0 day
[23] = In vivo inhibition of HIF-PHD2 in C57BL/6 mouse assessed as serum erythropoietin level at 15 mg/kg, iv measured after 4 hrs; type: functional; in short: as §1
[24] = Metabolic stability in human liver microsomes assessed as metabolic turnover at 10 uM measured after 60 mins in presence of NADPH; type: ADME, Microsome; settings: read-out: Drug metabolism
[25] = Blood clearance in C57BL/6J mouse at 1 mg/kg, po or 0.5 mg/kg, iv; type: ADME, organism-based; settings: whole blood; in short: as §3
[26] = Drug metabolism in fasted bile-duct cannulated Sprague-Dawley rat bile assessed as oxidation of parent compound causing metabolite formation at 5 mg/kg, po using [3H]-labeled compound measured after 48 hrs; type: ADME, organism-based; settings: in vivo
[27] = Drug recovery in fasted bile-duct cannulated Sprague-Dawley rat bile at 5 mg/kg, po using [3H]-labeled compound measured after 48 hrs; type: ADME, organism-based; settings: in vivo

Sequence of Cytochrome P450 2C9 (P11712 whole entry): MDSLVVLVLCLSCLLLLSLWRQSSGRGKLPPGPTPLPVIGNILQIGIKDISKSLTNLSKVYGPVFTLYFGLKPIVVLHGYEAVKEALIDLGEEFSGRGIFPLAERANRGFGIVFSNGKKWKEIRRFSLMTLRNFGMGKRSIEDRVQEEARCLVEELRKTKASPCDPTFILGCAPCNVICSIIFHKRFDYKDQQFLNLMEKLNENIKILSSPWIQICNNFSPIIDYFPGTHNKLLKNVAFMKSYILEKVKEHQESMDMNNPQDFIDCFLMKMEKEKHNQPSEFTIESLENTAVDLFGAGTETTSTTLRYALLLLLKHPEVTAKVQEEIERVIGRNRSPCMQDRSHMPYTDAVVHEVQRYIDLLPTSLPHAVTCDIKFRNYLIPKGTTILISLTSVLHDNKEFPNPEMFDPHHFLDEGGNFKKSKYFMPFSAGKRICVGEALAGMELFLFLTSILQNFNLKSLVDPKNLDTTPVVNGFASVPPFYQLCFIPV

Work on `COc1ccc(C(NC(=O)c2cnc(-c3cccnn3)nc2O)c2ccc(OC)cc2)cc1` yielded an Activity [1] of 27000 pg/mL, a fraction unbound [2] of 0.005 and a Vd [3] of 0.16 L/kg. The bioavailability [4] was 71%, the clearance [5] was 0.2 mL/min/kg and the half-life [6] was 11 h. The Drug recovery [7] was < 10%, the metabolised at 1 h, 10 µM [8] was < 10% and the IC50 [9] was > 60 µM. The IC50 [10] was > 60 µM, the fraction unbound [11] was 0.01 and the Drug recovery [12] was < 10%. The IC50 [13] was > 60 µM, the half-life [14] was 9.3 h and the inhibition [15] was “Active”. The Drug metabolism [16] was “Metabolite_Detected”, the Cmax [17] was 17 µM and the half-life [18] was 19 h. The Activity [19] was 1 g/dL, the Vd [20] was 0.1 L/kg and the half-life [21] was 10 h. The inhibition [22] was “Active”, the Activity [23] was 12000 pg/mL and the metabolised at 1 h, 10 µM [24] was 34%. For the same compound, the clearance [25] was 0.13 mL/min/kg, the Drug metabolism [26] was “Metabolite_Detected” and the Drug recovery [27] was 12%.
